Published values from different studies.
Protocols differ between the studies behind these lines.
Sample: Caco-2

SMILES | tested at | time | pH | Papp A→B
N#Cc1ccc(C[C@H](Nc2nnc(-c3ccc(F)cc3)s2)C(=O)N2CCc3ccccc32)cc1 | 100 µM | 2 h | – | 11.2 ×10⁻⁶ cm/s
N#C[C@@]1(c2ccc3c(N)ncnn23)O[C@H](CO)[C@@H](O)[C@H]1O | 10 µM | 2 h | – | 3.8 ×10⁻⁶ cm/s
O=C(O)[C@H]1O[C@@H](Oc2cc3oc(-c4ccccc4)cc(=O)c3c(O)c2O)[C@H](O)[C@@H](O)[C@@H]1O | 100 µg/mL | 2 h | – | 10.8 ×10⁻⁶ cm/s
Cc1ccc(N(c2ccc(NC(=O)CN(C)c3ccccc3N3CCCC3=O)cc2)C(C)C)cc1 | – | – | – | 1.09 ×10⁻⁶ cm/s
Cc1ccc2[nH]c(=S)n(Cc3cccnc3)c(=O)c2c1 | 10 µM | 90 min | pH 7.4 | 35.4 ×10⁻⁶ cm/s
C[C@@H]1O[C@@H](OC[C@H]2O[C@@H](Oc3c(-c4ccc(O)c(O)c4)oc4cc(O)cc(O)c4c3=O)[C@H](O)[C@@H](O)[C@@H]2O)[C@H](O)[C@H](O)[C@H]1O | 100 µg/mL | – | – | 0.304 ×10⁻⁶ cm/s
CN(C)CCc1c[nH]c2ccc(C[C@H]3COC(=O)N3)cc12 | 5 µM | 2 h | – | 0.56 ×10⁻⁶ cm/s
CC(C)C(=O)OCc1cc2[nH]c(=S)n(Cc3cccnc3)c(=O)c2cc1Cl | 10 µM | 90 min | pH 7.4 | 1.4 ×10⁻⁶ cm/s
O=C(CCc1ccc(O)cc1)c1c(O)cc(O)cc1O[C@@H]1O[C@H](CO)[C@@H](O)[C@H](O)[C@H]1O | 100 µg/mL | 2 h | – | 2.94 ×10⁻⁶ cm/s
C[C@H]1O[C@@H](O[C@H]2[C@@H](O)C[C@H](O[C@H]3[C@@H](O)C[C@H](O[C@H]4CC[C@@]5(C)[C@H](CC[C@@H]6[C@@H]5C[C@@H](O)[C@]5(C)[C@@H](C7=CC(=O)OC7)CC[C@]65O)C4)O[C@@H]3C)O[C@@H]2C)C[C@H](O)[C@@H]1O | 10 µM | 2 h | – | 0.48 ×10⁻⁶ cm/s
O=c1c2cc(Cl)ncc2[nH]c(=S)n1Cc1cccnc1 | 10 µM | 90 min | pH 7.4 | 34.6 ×10⁻⁶ cm/s
COc1ccc([C@@H]2CC(=O)c3c(O)cc(O)cc3O2)cc1O | 100 µg/mL | 2 h | – | 3.95 ×10⁻⁶ cm/s
CC(C)(N)COCC(=O)N1CCC[C@H](C(=O)NCc2nc(-c3ccc(C(F)(F)F)cc3)cs2)C1 | – | – | pH 7.4 | 0.18 ×10⁻⁶ cm/s
CC(=O)OCc1cc2[nH]c(=S)n(Cc3cccnc3)c(=O)c2cc1Cl | 10 µM | 90 min | pH 7.4 | 0.6 ×10⁻⁶ cm/s
O=c1c(-c2ccc(O)cc2)coc2cc(O)ccc12 | 100 µg/mL | 2 h | – | 27.4 ×10⁻⁶ cm/s
N#Cc1ccc(C[C@H](NC(=O)Nc2ccc(F)cc2)C(=O)N2CCc3ccccc32)cc1 | 100 µM | 2 h | – | 49.3 ×10⁻⁶ cm/s
COC(=O)[C@H]1[C@H]2C[C@@H]3c4[nH]c5cc(OC)ccc5c4CCN3C[C@H]2C[C@@H](OC(=O)c2cc(OC)c(OC)c(OC)c2)[C@@H]1OC | 5 µM | 2 h | – | 0.97 ×10⁻⁶ cm/s
COc1cc(C2Oc3cc([C@H]4Oc5cc(O)cc(O)c5C(=O)[C@@H]4O)ccc3OC2CO)ccc1O (stereo partly drawn) | 100 µg/mL | 2 h | – | 19 ×10⁻⁶ cm/s

SMILES | tested at | time | pH | Papp A→B
CCOCC(=O)N1CCC[C@H](C(=O)NCc2nc(-c3ccc(C#N)nc3)cs2)C1 | – | – | pH 7.4 | 13 ×10⁻⁶ cm/s
N#Cc1ccc(C[C@H](Nc2ncc(-c3ccc(F)cc3)o2)C(=O)N2CCc3ccccc32)cc1 | 100 µM | 2 h | – | 10.6 ×10⁻⁶ cm/s
Oc1cc(O)c2c(c1)O[C@H](c1ccc(O)c(O)c1)[C@H](O)C2 | 100 µg/mL | 2 h | – | 1.26 ×10⁻⁶ cm/s
CNC(C)(C)COCC(=O)N1CCC[C@H](C(=O)NCc2nc(-c3ccc(C(F)(F)F)cc3)cs2)C1 | – | – | pH 7.4 | 0.19 ×10⁻⁶ cm/s
O=c1cc(-c2ccc(O)cc2)oc2c([C@@H]3O[C@H](CO)[C@@H](O)[C@H](O)[C@H]3O)c(O)cc(O)c12 | 50 µg/mL | – | – | 0.254 ×10⁻⁶ cm/s
CCONC(=O)N1CCC[C@H](C(=O)NCc2nc(-c3ccc(C#N)cc3)cs2)C1 | – | – | pH 7.4 | 6.5 ×10⁻⁶ cm/s
CC(C)NCC(O)COc1cccc2ccccc12 (stereo not drawn) | 5 µM | 2 h | – | 12.6 ×10⁻⁶ cm/s
COc1cc(NC(=O)Cn2cc(Cl)c3cc(F)c(-c4cnn(C)c4)cc32)cc(OC)c1OC | – | – | – | 0.08 ×10⁻⁶ cm/s
Cc1c[nH]c2ncnc(N3C=C(C(=O)N4CCC[C@@H](N)C4)SCC3)c12 | 10 µM | – | pH 6.5 | < 0.3 ×10⁻⁶ cm/s
O=c1c(O[C@@H]2O[C@H](CO)[C@H](O)[C@H](O)[C@H]2O)c(-c2ccc(O)c(O)c2)oc2cc(O)cc(O)c12 | 50 µg/mL | – | – | 0.256 ×10⁻⁶ cm/s
CCCCCOC(=O)Nc1nc(=O)n([C@@H]2O[C@H](C)[C@@H](O)[C@H]2O)cc1F | – | 4 h | – | 3.24 ×10⁻⁶ cm/s
C[C@H]1[C@H](NC(=O)/C(=N\OC(C)(C)C(=O)O)c2csc(N)n2)C(=O)N1S(=O)(=O)O | 5 µM | 2 h | – | 0.09 ×10⁻⁶ cm/s
O=c1c(-c2ccc(O)cc2)coc2c([C@@H]3O[C@H](CO)[C@@H](O)[C@H](O)[C@H]3O)c(O)ccc12 | 100 µg/mL | 2 h | – | 45.7 ×10⁻⁶ cm/s
COc1ccccc1OCCNCC(O)COc1cccc2[nH]c3ccccc3c12 (stereo not drawn) | 5 µM | 2 h | – | 4.98 ×10⁻⁶ cm/s
O=C(NCc1nc(-c2ccc(C(F)(F)F)cc2)cs1)[C@H]1CCCN(C(=O)COCCN2CCCCC2)C1 | – | – | pH 7.4 | 3.9 ×10⁻⁶ cm/s
CCOC(=O)[C@H](CCc1ccccc1)N[C@@H](C)C(=O)N1CCC[C@H]1C(=O)O | 5 µM | 2 h | – | 0.13 ×10⁻⁶ cm/s
C[C@@H]1O[C@@H](OC[C@H]2O[C@@H](Oc3c(-c4ccc(OCCO)c(OCCO)c4)oc4cc(OCCO)cc(O)c4c3=O)[C@H](O)[C@@H](O)[C@@H]2O)[C@H](O)[C@H](O)[C@H]1O | 100 µg/mL | 2 h | – | 6.15 ×10⁻⁶ cm/s
O=C(NCc1nc(-c2ccc(C(F)(F)F)cc2)cs1)[C@H]1CCCN(C(=O)CO[C@H]2CCCNC2)C1 | – | – | pH 7.4 | 0.15 ×10⁻⁶ cm/s
